Here are results for 17 compounds from ChEMBL document CHEMBL1130160 (J Med Chem, 1997).

Where only a bound is given, the exact number is not on record here.

By IC50 is commonly meant the concentration at which inhibition is half-maximal. Read a high IC50 as a need for much substance. Usually ED50 stands for the dose that gives a 50% effect, or the effect in half of the subjects. The low end stands for an effect at a small dose, the high end for a need for a large dose.

The subject of the first assay is Rattus norvegicus. In words: Minimum effective dose at which significant increase in uterine weight/body weight in rat was determined (in vivo). It counts as functional. The following applies: read-out: MED. The gist of the method:
(§1)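 In 75-day OVX Sprague–Dawley rats dosed orally for 4 days, beginning 2 weeks post-ovariectomy with 5–6 rats per group, whole uteri were weighed the morning after fasting. MED is the lowest dose giving a significant (p≤0.05) rise in uterine weight/body weight, expressed as % increase over OVX controls ±SE.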
On to `Cc1ccccc1-c1sc2cc(O)ccc2c1C(=O)c1ccc(OCCN2CCCCC2)cc1`, for which the minimal effective dose is 10 mg/kg.
Same read-out and setting: to `O=C(c1ccc(OCCN2CCCCC2)cc1)c1c(-c2ccc(O)cc2)sc2c(O)cccc12` belongs 10 mg/kg.
Same read-out and setting: to `O=C(O)c1ccc(-c2sc3cc(O)ccc3c2C(=O)c2ccc(OCCN3CCCCC3)cc2)cc1` belongs above 10 mg/kg.
With `C#Cc1ccc2c(C(=O)c3ccc(OCCN4CCCCC4)cc3)c(-c3ccc(O)cc3)sc2c1`, the minimal effective dose turned out to be 1 mg/kg.
The same measure, in the same setting: to `O=C(c1ccc(OCCN2CCCCC2)cc1)c1c(-c2ccc3ccccc3c2)sc2cc(O)ccc12` belongs 0.1 mg/kg; to `COc1ccc(-c2sc3cc(O)ccc3c2C(=O)c2ccc(OCCN3CCCCC3)cc2)cc1`, above 10 mg/kg.

For another assay, the system named is Rattus norvegicus. In words: Minimum effective dose at which significant increase in uterine eosinophil peroxidase (EPO) activity in rat was determined (in vivo). It is filed as functional. The following applies: read-out: MED.
For the compound `Cc1ccccc1-c1sc2cc(O)ccc2c1C(=O)c1ccc(OCCN2CCCCC2)cc1`, the minimal effective dose is above 10 mg/kg.
The same measure, in the same setting: to `O=C(c1ccc(OCCN2CCCCC2)cc1)c1c(-c2ccc(O)cc2)sc2c(O)cccc12` belongs above 10 mg/kg.
As to `O=C(O)c1ccc(-c2sc3cc(O)ccc3c2C(=O)c2ccc(OCCN3CCCCC3)cc2)cc1`, the minimal effective dose is above 10 mg/kg.
On the same count and under the same terms, the result for `C#Cc1ccc2c(C(=O)c3ccc(OCCN4CCCCC4)cc3)c(-c3ccc(O)cc3)sc2c1` reads above 10 mg/kg.
With `O=C(c1ccc(OCCN2CCCCC2)cc1)c1c(-c2ccc3ccccc3c2)sc2cc(O)ccc12`, the minimal effective dose turned out to be 0.1 mg/kg.
In the case of `COc1ccc(-c2sc3cc(O)ccc3c2C(=O)c2ccc(OCCN3CCCCC3)cc2)cc1`, the minimal effective dose is above 10 mg/kg.

The subject of another assay is Rattus norvegicus. In words: Minimum effective dose at which significant increase in uterine weight/body weight in rat was determined (in vivo); expressed as % increase relative to ovariectomized (OVX) controls.
Settings: not given
It counts as functional. The gist of the method:
as §1
As to `O=C(c1ccc(OCCN2CCCCC2)cc1)c1c(-c2ccc(O)cc2)sc2c(O)cccc12`, the Increase is 43.5%.
Still for that read-out and setting: the result for `C#Cc1ccc2c(C(=O)c3ccc(OCCN4CCCCC4)cc3)c(-c3ccc(O)cc3)sc2c1` reads 27.8%.

The test system of a further assay is Rattus norvegicus. In words: Percent decrease in serum cholesterol relative to OVX control at 10 mg/kg in rat was determined (in vivo). It counts as functional.
Settings: not given
The essentials: (§2)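 OVX Sprague–Dawley rats (75 days old), 5–6 per group, dosed once daily by oral gavage for 4 consecutive days, starting 14 days after ovariectomy. Vehicle was 20% β-hydroxycyclodextrin at 1 mL/kg, or 1.5% carboxymethylcellulose in some cases. Rats were fasted after the last dose and bled by cardiac puncture next morning.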
As to `O=C(c1ccc(OCCN2CCCCC2)cc1)c1c(-c2ccc(O)cc2)sc2c(O)cccc12`, the Decrease is reported as -3.4%.
As to `O=C(O)c1ccc(-c2sc3cc(O)ccc3c2C(=O)c2ccc(OCCN3CCCCC3)cc2)cc1`, the Decrease was found to be 24.6%.
Same read-out and setting: the result for `C#Cc1ccc2c(C(=O)c3ccc(OCCN4CCCCC4)cc3)c(-c3ccc(O)cc3)sc2c1` reads 65.8%; that for `COc1ccc(-c2sc3cc(O)ccc3c2C(=O)c2ccc(OCCN3CCCCC3)cc2)cc1`, 72.6%.

The target in a further assay is Estrogen receptor (Homo sapiens, UniProt Q92731+P03372). Conditions: mcf7.
The compound `COc1ccc2c(C(=O)c3ccc(OCCN4CCCCC4)cc3)c(-c3ccc(CO)cc3)sc2c1` registered a 50% inhibitory concentration (IC50) of 600 nM. This lies in the sub-micromolar range.
Turning to `Cc1cc2c(C(=O)c3ccc(OCCN4CCCCC4)cc3)c(-c3ccc(O)cc3)sc2c(C)c1O`, the half-maximal inhibitory concentration (IC50) was 500 nM.
On the same count and under the same terms, to `O=C(c1ccc(OCCN2CCCCC2)cc1)c1c(-c2ccc([N+](=O)[O-])cc2)sc2cc(O)ccc12` belongs 500 nM; to `O=C(c1ccc(OCCN2CCCCC2)cc1)c1c(-c2ccc(O)cc2)sc2cc(O)c3ccccc3c12`, 500 nM.
The same measure, in the same setting: the result for `COc1ccc2c(C(=O)c3ccc(OCCN4CCCCC4)cc3)c(-c3ccc4c(c3)OCO4)sc2c1` reads 500 nM; that for `O=C(c1ccc(OCCN2CCCCC2)cc1)c1c(-c2ccc(O)cc2)sc2cc(O)cc(O)c12`, 350 nM; that for `O=C(c1ccc(OCCN2CCCCC2)cc1)c1c(-c2ccc(O)cc2)sc2cc(O)c(O)cc12`, 400 nM.
As to `COc1ccc(-c2sc3ccccc3c2C(=O)c2ccc(OCCN3CCCCC3)cc2)cc1.O=C(O)CC(O)(CC(=O)O)C(=O)O`, the IC50 was determined as 100 nM.
As for `Cc1c(O)cc(C)c2c(C(=O)c3ccc(OCCN4CCCCC4)cc3)c(-c3ccc(O)cc3)sc12`, the concentration for half-maximal inhibition (IC50) was determined as 100 nM.
Take `COc1ccc(-c2sc3c(OC)c(OC)c(OC)cc3c2C(=O)c2ccc(OCCN3CCCCC3)cc2)cc1.Cl`: the IC50 is recorded as 350 nM.
`Cc1ccccc1-c1sc2cc(O)ccc2c1C(=O)c1ccc(OCCN2CCCCC2)cc1` gave an IC50 of 0.7 nM.
Still for that read-out and setting: the result for `O=C(c1ccc(OCCN2CCCCC2)cc1)c1c(-c2ccc(O)cc2)sc2c(O)cccc12` reads 300 nM; that for `COc1ccc2c(C(=O)c3ccc(OCCN4CCCCC4)cc3)c(-c3ccccc3)sc2c1`, above 1000 nM.
The compound `O=C(c1ccc(OCCN2CCCCC2)cc1)c1c(-c2ccc3ccccc3c2)sc2cc(O)ccc12` registered a 50% inhibitory concentration (IC50) of 80 nM.
`COc1ccc(-c2sc3cc(O)ccc3c2C(=O)c2ccc(OCCN3CCCCC3)cc2)cc1` registered an IC50 of 1000 nM.

For a further assay, the system named is Rattus norvegicus. In words: Dose required to reduce serum cholesterol by 50% relative to OVX controls was determined (in vivo). It is filed as functional.
Settings: not given
The essentials:
as §2
`Cc1ccccc1-c1sc2cc(O)ccc2c1C(=O)c1ccc(OCCN2CCCCC2)cc1` registered a median effective dose (ED50) above 10 mg/kg.
As to `C#Cc1ccc2c(C(=O)c3ccc(OCCN4CCCCC4)cc3)c(-c3ccc(O)cc3)sc2c1`, the ED50 was found to be 0.5 mg/kg.
The same measure, in the same setting: the result for `O=C(c1ccc(OCCN2CCCCC2)cc1)c1c(-c2ccc3ccccc3c2)sc2cc(O)ccc12` reads 0.2 mg/kg; that for `COc1ccc(-c2sc3cc(O)ccc3c2C(=O)c2ccc(OCCN3CCCCC3)cc2)cc1`, below 0.1 mg/kg.

In another assay the test system is Rattus norvegicus. In words: Percent decrease in serum cholesterol relative to OVX control at 0.1 mg/kg in rat was determined (in vivo).
Settings: not given
It counts as functional. The gist of the method:
as §2
For the compound `O=C(c1ccc(OCCN2CCCCC2)cc1)c1c(-c2ccc(O)cc2)sc2c(O)cccc12`, the Decrease was -6.1%.
The same measure, in the same setting: to `O=C(O)c1ccc(-c2sc3cc(O)ccc3c2C(=O)c2ccc(OCCN3CCCCC3)cc2)cc1` belongs 3.1%; to `C#Cc1ccc2c(C(=O)c3ccc(OCCN4CCCCC4)cc3)c(-c3ccc(O)cc3)sc2c1`, 39.4%; to `COc1ccc(-c2sc3cc(O)ccc3c2C(=O)c2ccc(OCCN3CCCCC3)cc2)cc1`, 65.2%.

Another assay concerns Rattus norvegicus. In words: Percent decrease in serum cholesterol relative to OVX control at 1 mg/kg in rat. It is filed as functional.
Settings: not given
The essentials: as §2
As to `O=C(c1ccc(OCCN2CCCCC2)cc1)c1c(-c2ccc(O)cc2)sc2c(O)cccc12`, the Decrease is -11.7%.
Still for that read-out and setting: the result for `O=C(O)c1ccc(-c2sc3cc(O)ccc3c2C(=O)c2ccc(OCCN3CCCCC3)cc2)cc1` reads -8.8%; that for `C#Cc1ccc2c(C(=O)c3ccc(OCCN4CCCCC4)cc3)c(-c3ccc(O)cc3)sc2c1`, 58.7%.
As for `COc1ccc(-c2sc3cc(O)ccc3c2C(=O)c2ccc(OCCN3CCCCC3)cc2)cc1`, the Decrease stood at 75.6%.
